In ChEMBL document CHEMBL1157911, “A prodrug approach towards the development of tricyclic-based FBPase inhibitors” (Bioorg Med Chem Lett, 2010):
Values after ≈ are worked out from the molar mass of the structure shown.

How the values were obtained:
[1] = Solubility at pH 6.8; assay type: physicochemical; settings: buffer
Summary of the method: (§1)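 Solubility measured in Japanese Pharmacopoeia test fluids: first fluid (JP1, pH 1.2, simulating gastric conditions) and second fluid (JP2, pH 6.8, simulating intestinal conditions).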

[2] = Solubility at pH 1.2; assay type: physicochemical; settings: buffer; summary of the method: as §1
Cytochrome P450 3A4 = Cytochrome P450 3A4 (Homo sapiens, UniProt P08684); assay: Inhibition of CYP3A4; assay type: ADME
[3] = Inhibition of fructose-1,6-bisphosphatase in monkey hepatocytes assessed as glucose production; assay type: cell-based; settings: Macaca mulatta, Hepatocyte

Cytochrome P450 3A4, sequence (P08684 whole entry): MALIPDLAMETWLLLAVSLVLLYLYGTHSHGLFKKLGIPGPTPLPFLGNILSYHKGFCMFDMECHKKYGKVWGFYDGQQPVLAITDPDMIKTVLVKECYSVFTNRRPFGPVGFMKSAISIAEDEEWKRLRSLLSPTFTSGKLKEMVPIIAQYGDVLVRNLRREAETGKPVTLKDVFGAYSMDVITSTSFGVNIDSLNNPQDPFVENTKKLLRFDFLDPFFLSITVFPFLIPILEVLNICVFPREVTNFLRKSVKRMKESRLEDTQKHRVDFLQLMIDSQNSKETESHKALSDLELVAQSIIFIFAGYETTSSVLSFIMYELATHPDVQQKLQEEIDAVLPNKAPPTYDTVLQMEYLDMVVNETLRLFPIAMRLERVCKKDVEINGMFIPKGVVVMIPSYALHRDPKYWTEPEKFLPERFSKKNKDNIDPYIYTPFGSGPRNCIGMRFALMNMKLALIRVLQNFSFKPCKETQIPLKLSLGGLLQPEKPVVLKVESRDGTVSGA

Compound | solubility [1] [µg/mL] | solubility [2] [µg/mL] | IC50 (Cytochrome P450 3A4) [µM] | IC50 [3] [µM]
Cc1cc(OC[P@@]2(=O)OCC[C@@H](c3ccc(Cl)cc3)O2)c2c(c1C)Cc1scnc1-2 (racemic) | < 0.5 | 4.4 (≈ 9.53 µM) | 0.65 | 66
Cc1cc(OC[P@]2(=O)OCC[C@@H](c3ccc(Cl)cc3)O2)c2c(c1C)Cc1scnc1-2 (racemic) | < 0.5 | < 0.5 | 0.73 | > 100
Cc1ccncc1[C@@H]1CCO[P@](=O)(COc2cc(C)c(C)c3c2-c2ncsc2C3)O1 (racemic) | 81 (≈ 183 µM) | > 100 | 5.2 | > 100
Cc1cc(OC[P@@]2(=O)OCC[C@@H](c3cccnc3C)O2)c2c(c1C)Cc1scnc1-2 | 84 (≈ 190 µM) | 88 (≈ 199 µM) | 15 | 4
Cc1cc(OC[P@@]2(=O)OCC[C@@H](c3cccnc3)O2)c2c(c1C)Cc1scnc1-2 (racemic) | 84 (≈ 196 µM) | 86 (≈ 201 µM) | 2.9 | 8.8
Cc1cc(OC[P@@]2(=O)OCC[C@@H](c3ccncc3)O2)c2c(c1C)Cc1scnc1-2 (racemic) | 51 (≈ 119 µM) | 88 (≈ 205 µM) | – | 41
CCOC(=O)[C@H](C)NP(=O)(COc1cc(C)c(C)c2c1-c1ncsc1C2)N[C@@H](C)C(=O)OCC | 66 (≈ 130 µM) | 27 (≈ 53 µM) | 0.58 | 6.8
Cc1cc(OC[P@@]2(=O)OCC[C@@H](c3ccccn3)O2)c2c(c1C)Cc1scnc1-2 (racemic) | 73 (≈ 170 µM) | 86 (≈ 201 µM) | 8.4 | 22
Cc1cc(OC[P@]2(=O)OCC[C@H](c3cccnc3C)O2)c2c(c1C)Cc1scnc1-2 (racemic) | 83 (≈ 188 µM) | 87 (≈ 197 µM) | 5.8 | 11

More lines, main results first:

solubility [1] [µg/mL] | solubility [2] [µg/mL] | IC50 (Cytochrome P450 3A4) [µM] | Compound | IC50 [3] [µM]
< 0.5 | < 0.5 | 2.7 | Cc1cc(OC[P@]2(=O)OCC[C@@H](c3cccc(Cl)c3)O2)c2c(c1C)Cc1scnc1-2 | > 100
< 0.5 | < 0.5 | 0.3 | COc1cccc([C@@H]2CCO[P@@](=O)(COc3cc(C)c(C)c4c3-c3ncsc3C4)O2)c1 (racemic) | > 100
< 0.5 | 19 (≈ 41.1 µM) | 0.42 | Cc1cc(OC[P@@]2(=O)OCC[C@@H](c3cccc(Cl)c3)O2)c2c(c1C)Cc1scnc1-2 | 15
0.8 (≈ 1.75 µM) | 17 (≈ 37.2 µM) | 0.27 | COc1cccc([C@@H]2CCO[P@](=O)(COc3cc(C)c(C)c4c3-c3ncsc3C4)O2)c1 (racemic) | > 100
